Values belong to the molecule of their own block, whether it stands above or below them.
Assays:
HuT78 = assay: cells; assay type: functional; settings: Homo sapiens, HuT78, 72 h
HCT-116 [1] = assay: cells; assay type: functional; settings: Homo sapiens, HCT-116, 72 h
HeLa = assay: cells; assay type: functional; settings: Homo sapiens, 72 h
U-937 = assay: cells; assay type: functional; settings: Homo sapiens, U-937, 72 h
Histone deacetylase = assay: Inhibition of HDAC in human HeLa cell nuclear extracts by fluorimetric assay; assay type: protein assay
Spleen [2] = assay: Drug level in spleen of human HCT116 cells xenografted in CrTac:NCr-Fox1 (nu) athymic mouse at 50 mg/kg, po qd for 16 days measured after 0.5 hrs; assay type: ADME, organism-based, HCT-116; set-up: dose 50 mg/kg, route oral; settings: in vivo
Method in brief: (§1)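 Tissue levels measured in female athymic mice bearing bilateral HCT116 xenografts after oral 50 mg/kg once daily for 16 days. Sampled at 0.5, 1 and 4 h post dose. Plasma is reported in nM; tumour and spleen in nmol/kg. The 1 h values are the mean of three samples; 0.5 and 4 h values are means of two.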

[3] = Oral bioavailability in CD1 mouse at 3 mg/kg; assay type: ADME, organism-based; settings: in vivo
Method in brief: (§2)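 Cassette PK study in CD1 mice, dosed 3 mg/kg po and 1 mg/kg iv. Cmax was measured in plasma and spleen, and oral bioavailability F was derived.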

HCT-116 [4] = assay: Antitumor activity against human HCT116 cells xenografted in CrTac:NCr-Fox1 (nu) athymic mouse assessed as tumor weight at 50 mg/kg, po qd for 16 days relative to untreated control; assay type: functional
Method in brief: (§3)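 Female athymic mice (n = 14) bearing established bilateral HCT116 colon carcinoma xenografts; oral dosing once daily for 16 days at 50 mg/kg. Read-outs are final tumour weight and mean tumour volume, each relative to control. Body weight was monitored.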

Spleen [5] = assay: Drug level in spleen of human HCT116 cells xenografted in CrTac:NCr-Fox1 (nu) athymic mouse at 50 mg/kg, po qd for 16 days measured after 1 hr; assay type: ADME, organism-based, HCT-116; set-up: dose 50 mg/kg, route oral; settings: in vivo
Method in brief: as §1

HCT-116 [6] = assay: Antitumor activity against human HCT116 cells xenografted in CrTac:NCr-Fox1 (nu) athymic mouse assessed as tumor volume at 50 mg/kg, po qd for 16 days relative to untreated control; assay type: functional
Method in brief: as §3

Spleen [7] = assay: Drug level in spleen of human HCT116 cells xenografted in CrTac:NCr-Fox1 (nu) athymic mouse at 50 mg/kg, po qd for 16 days measured after 4 hrs; assay type: ADME, organism-based, HCT-116; set-up: dose 50 mg/kg, route oral; settings: in vivo
Method in brief: as §1

[8] = Metabolic stability in mouse liver microsomes at 10 uM after 30 mins; assay type: ADME, Microsome; settings: read-out: Stability
Method in brief: (§4)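 Compound at 10 µM incubated with human or mouse liver microsomes. Read-out is the percentage of parent remaining after 30 min.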

[9] = Drug level in tumor of human HCT116 cells xenografted in CrTac:NCr-Fox1 (nu) athymic mouse at 50 mg/kg, po qd for 16 days measured after 0.5 hrs; assay type: ADME, organism-based, Neoplasm, HCT-116; set-up: dose 50 mg/kg, route oral; settings: in vivo
Method in brief: as §1

[10] = Metabolic stability in human liver microsomes at 10 uM after 30 mins; assay type: ADME, Microsome; settings: read-out: Stability
Method in brief: as §4

Cytochrome P450 3A4 = Cytochrome P450 3A4 (Homo sapiens, UniProt P08684); assay: Inhibition of CYP3A4 at 50 uM; assay type: ADME
Chain of Cytochrome P450 3A4 (P08684 whole entry): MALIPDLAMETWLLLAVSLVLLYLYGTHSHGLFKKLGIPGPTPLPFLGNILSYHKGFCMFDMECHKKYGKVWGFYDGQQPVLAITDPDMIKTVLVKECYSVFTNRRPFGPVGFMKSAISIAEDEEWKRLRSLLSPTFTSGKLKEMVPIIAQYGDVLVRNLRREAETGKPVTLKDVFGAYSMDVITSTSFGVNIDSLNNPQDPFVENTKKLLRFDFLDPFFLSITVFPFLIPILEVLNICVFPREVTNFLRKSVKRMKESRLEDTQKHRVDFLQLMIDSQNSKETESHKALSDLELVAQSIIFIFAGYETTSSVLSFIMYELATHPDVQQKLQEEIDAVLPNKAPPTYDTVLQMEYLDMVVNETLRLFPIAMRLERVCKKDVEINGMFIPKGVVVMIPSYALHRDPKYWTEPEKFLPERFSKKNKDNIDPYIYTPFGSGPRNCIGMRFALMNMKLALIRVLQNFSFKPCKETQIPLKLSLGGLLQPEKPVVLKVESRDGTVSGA

[11] = Drug level in tumor of human HCT116 cells xenografted in CrTac:NCr-Fox1 (nu) athymic mouse at 50 mg/kg, po qd for 16 days measured after 1 hr; assay type: ADME, organism-based, Neoplasm, HCT-116; set-up: dose 50 mg/kg, route oral; settings: in vivo
Method in brief: as §1

Cytochrome P450 2C19 = Cytochrome P450 2C19 (Homo sapiens, UniProt P33261); assay: Inhibition of CYP2C19 at 50 uM; assay type: ADME
Chain of Cytochrome P450 2C19 (P33261 whole entry): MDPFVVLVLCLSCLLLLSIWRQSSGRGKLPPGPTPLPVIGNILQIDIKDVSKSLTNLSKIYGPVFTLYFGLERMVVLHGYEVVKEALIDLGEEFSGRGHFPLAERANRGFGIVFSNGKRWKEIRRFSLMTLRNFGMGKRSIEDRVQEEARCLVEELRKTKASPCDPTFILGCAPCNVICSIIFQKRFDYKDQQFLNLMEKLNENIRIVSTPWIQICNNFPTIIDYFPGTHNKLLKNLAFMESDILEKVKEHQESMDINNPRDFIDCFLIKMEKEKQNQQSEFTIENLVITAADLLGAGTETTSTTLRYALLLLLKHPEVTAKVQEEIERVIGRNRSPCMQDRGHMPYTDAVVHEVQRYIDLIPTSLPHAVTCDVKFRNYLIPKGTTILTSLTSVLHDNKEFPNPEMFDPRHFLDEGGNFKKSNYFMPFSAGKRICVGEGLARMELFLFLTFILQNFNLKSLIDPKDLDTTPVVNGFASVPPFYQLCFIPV

[12] = Cmax in CD1 mouse spleen at 3 mg/kg, po or 1 mg/kg, iv; assay type: ADME, organism-based
Method in brief: as §2

[13] = Cmax in CD1 mouse plasma at 3 mg/kg, po or 1 mg/kg, iv; assay type: ADME, organism-based
Method in brief: as §2

Cytochrome P450 2C8 = molecular target: T1, Cytochrome P450 2C8 (Homo sapiens, UniProt P10632); assay: Inhibition of CYP2C8 at 50 uM; assay type: ADME
T1 sequence (P10632 whole entry): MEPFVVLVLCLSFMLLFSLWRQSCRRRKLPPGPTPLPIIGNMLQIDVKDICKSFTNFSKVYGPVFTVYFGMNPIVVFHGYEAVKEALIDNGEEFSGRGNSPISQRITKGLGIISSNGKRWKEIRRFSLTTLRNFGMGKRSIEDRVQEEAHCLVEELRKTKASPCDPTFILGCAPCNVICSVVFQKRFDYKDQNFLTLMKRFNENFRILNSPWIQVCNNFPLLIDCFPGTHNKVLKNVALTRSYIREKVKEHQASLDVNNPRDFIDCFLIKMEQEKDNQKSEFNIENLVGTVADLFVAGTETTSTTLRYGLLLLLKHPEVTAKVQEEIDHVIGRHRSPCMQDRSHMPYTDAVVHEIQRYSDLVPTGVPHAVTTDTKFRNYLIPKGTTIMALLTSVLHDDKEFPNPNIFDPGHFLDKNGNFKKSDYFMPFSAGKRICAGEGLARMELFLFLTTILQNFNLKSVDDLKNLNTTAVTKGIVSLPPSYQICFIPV

Cytochrome P450 2A6 = molecular target: T2, Cytochrome P450 2A6 (Homo sapiens, UniProt P11509); assay: Inhibition of CYP2A6 at 50 uM; assay type: ADME
T2 sequence (P11509 whole entry): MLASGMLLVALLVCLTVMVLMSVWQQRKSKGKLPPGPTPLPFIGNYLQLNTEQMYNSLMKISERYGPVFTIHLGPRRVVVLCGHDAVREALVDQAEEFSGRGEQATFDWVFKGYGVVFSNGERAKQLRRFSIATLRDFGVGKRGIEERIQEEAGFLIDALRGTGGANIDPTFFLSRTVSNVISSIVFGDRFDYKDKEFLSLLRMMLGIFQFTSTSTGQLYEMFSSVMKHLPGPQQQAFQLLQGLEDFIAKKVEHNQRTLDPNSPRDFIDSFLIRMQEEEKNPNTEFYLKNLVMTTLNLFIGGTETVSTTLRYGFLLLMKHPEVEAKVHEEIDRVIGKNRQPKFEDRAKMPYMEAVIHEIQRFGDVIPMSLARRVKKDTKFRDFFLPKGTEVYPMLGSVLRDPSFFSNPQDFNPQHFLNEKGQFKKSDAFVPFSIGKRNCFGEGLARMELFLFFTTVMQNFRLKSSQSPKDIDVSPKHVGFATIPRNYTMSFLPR

[14] = Permeability from basolateral to apical side in human Caco-2 cells; assay type: ADME, cell-based; settings: read-out: permeability
Mus musculus [15] = assay: Inhibition of HDAC in tumor tissue of human HCT116 cells xenografted CrTac:NCr-Fox1 (nu) athymic mouse assessed as increase in histone H3 acetylation at 50 mg/kg, po qd for 16 days measured 1 hr post dose by Western blot relative to untreated control; assay type: functional, HCT-116
Method in brief: (§5)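 Female athymic nude mice bearing established bilateral HCT116 colon carcinoma xenografts (n = 14), dosed orally once daily for 16 days at 50 mg/kg. Tumour tissue taken after the final dose; histone H3 acetylation by Western blot with anti-acetylated H3 antibody. Band intensity by densitometry, normalised to GAPDH, and expressed as % of DMSO controls. One animal per value, n = 1–3.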

[16] = Drug level in tumor of human HCT116 cells xenografted in CrTac:NCr-Fox1 (nu) athymic mouse at 50 mg/kg, po qd for 16 days measured after 4 hrs; assay type: ADME, organism-based, Neoplasm, HCT-116; set-up: dose 50 mg/kg, route oral; settings: in vivo
Method in brief: as §1

[17] = Drug level in plasma of human HCT116 cells xenografted in CrTac:NCr-Fox1 (nu) athymic mouse at 50 mg/kg, po qd for 16 days measured after 1 hr; assay type: ADME, organism-based, HCT-116; set-up: dose 50 mg/kg, route oral; settings: read-out: Drug uptake
Method in brief: as §1

Cytochrome P450 1A2 = molecular target: T3, Cytochrome P450 1A2 (Homo sapiens, UniProt P05177); assay: Inhibition of CYP1A2 at 50 uM; assay type: ADME
T3 sequence (P05177 whole entry): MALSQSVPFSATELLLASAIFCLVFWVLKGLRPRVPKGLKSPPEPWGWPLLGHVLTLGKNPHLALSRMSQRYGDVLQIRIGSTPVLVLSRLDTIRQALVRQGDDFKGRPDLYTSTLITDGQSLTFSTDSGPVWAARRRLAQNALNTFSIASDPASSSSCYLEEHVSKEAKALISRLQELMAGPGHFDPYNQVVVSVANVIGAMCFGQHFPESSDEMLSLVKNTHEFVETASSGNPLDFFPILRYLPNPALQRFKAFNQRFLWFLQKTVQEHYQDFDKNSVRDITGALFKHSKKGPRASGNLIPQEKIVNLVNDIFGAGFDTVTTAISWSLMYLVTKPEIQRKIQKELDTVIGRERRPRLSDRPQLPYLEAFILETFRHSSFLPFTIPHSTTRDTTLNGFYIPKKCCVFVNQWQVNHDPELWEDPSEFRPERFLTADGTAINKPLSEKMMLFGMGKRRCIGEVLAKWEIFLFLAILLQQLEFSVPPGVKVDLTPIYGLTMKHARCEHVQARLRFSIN

Cytochrome P450 2D6 = Cytochrome P450 2D6 (Homo sapiens, UniProt P10635); assay: Inhibition of CYP2D6 at 50 uM; assay type: ADME
Chain of Cytochrome P450 2D6 (P10635 whole entry): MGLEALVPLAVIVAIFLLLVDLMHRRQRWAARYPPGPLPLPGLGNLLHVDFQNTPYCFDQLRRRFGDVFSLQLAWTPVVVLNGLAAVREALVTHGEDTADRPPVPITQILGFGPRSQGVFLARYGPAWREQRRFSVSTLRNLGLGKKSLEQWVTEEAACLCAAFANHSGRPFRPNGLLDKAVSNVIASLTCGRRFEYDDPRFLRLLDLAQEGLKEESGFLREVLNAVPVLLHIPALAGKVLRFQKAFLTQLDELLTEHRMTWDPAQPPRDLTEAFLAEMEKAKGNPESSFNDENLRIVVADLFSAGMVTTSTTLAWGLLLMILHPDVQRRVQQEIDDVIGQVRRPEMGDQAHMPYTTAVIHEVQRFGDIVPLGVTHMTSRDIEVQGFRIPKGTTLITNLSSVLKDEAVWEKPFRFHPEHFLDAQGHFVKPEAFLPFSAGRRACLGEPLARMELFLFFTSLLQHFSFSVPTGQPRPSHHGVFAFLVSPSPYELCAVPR

[18] = Apparent permeability of the compound by PAMPA assay; assay type: ADME
[19] = molecular target: Voltage-gated inwardly rectifying potassium channel KCNH2 (Homo sapiens, UniProt Q12809); assay: Inhibition of human ERG channel
Chain of Voltage-gated inwardly rectifying potassium channel KCNH2 (Q12809 whole entry): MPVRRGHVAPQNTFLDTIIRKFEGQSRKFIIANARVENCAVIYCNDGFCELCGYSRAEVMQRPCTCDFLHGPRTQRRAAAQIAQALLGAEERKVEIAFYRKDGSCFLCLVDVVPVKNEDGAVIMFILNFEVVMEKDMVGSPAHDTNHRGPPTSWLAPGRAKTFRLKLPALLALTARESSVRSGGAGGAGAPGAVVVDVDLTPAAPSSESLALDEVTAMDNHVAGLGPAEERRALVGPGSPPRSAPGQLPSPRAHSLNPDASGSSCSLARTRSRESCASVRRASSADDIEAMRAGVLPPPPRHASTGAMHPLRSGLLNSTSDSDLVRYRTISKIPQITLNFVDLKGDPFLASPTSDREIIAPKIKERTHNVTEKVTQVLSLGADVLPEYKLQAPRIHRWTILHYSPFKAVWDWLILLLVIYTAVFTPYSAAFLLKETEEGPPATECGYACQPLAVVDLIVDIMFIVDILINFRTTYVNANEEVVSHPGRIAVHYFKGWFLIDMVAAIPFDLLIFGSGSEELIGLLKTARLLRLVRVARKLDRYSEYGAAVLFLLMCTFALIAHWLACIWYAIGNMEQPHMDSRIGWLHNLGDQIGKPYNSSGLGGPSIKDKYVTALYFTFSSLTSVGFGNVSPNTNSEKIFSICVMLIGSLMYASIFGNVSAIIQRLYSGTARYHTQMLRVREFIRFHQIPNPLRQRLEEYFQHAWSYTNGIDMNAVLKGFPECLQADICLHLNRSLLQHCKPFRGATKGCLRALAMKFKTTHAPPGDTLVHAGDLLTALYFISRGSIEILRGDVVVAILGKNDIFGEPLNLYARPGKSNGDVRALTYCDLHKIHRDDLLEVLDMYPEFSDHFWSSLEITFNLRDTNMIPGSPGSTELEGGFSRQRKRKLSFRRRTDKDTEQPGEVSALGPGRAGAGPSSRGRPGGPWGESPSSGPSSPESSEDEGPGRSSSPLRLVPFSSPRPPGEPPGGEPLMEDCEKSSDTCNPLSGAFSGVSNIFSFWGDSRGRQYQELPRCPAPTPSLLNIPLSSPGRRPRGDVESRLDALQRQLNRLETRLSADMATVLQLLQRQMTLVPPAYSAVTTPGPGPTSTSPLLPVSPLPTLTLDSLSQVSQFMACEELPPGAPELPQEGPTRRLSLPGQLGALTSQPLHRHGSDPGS

[20] = Drug level in plasma of human HCT116 cells xenografted in CrTac:NCr-Fox1 (nu) athymic mouse at 50 mg/kg, po qd for 16 days measured after 4 hrs; assay type: ADME, organism-based, HCT-116; set-up: dose 50 mg/kg, route oral; settings: read-out: Drug uptake
Method in brief: as §1

Mus musculus [21] = assay: Inhibition of HDAC in human HCT116 cells xenografted CrTac:NCr-Fox1 (nu) athymic mouse assessed as increase in histone H3 acetylation at 50 mg/kg, po qd for 16 days measured 4 hrs post dose by Western blot relative to untreated control; assay type: functional, HCT-116
Method in brief: as §5

GI50 (HCT-116 [1]): 900 nM
GI50 (HeLa): 950 nM
GI50 (U-937): 550 nM
IC50 (Histone deacetylase): 95 nM
SMILES: COc1ccc(CN2C[C@@H]3CN(c4ncc(C(=O)NO)cn4)C[C@@H]3C2)cc1
GI50 (HuT78): 290 nM

GI50 (HCT-116 [1]): 1800 nM
GI50 (HeLa): 3950 nM
GI50 (U-937): 900 nM
IC50 (Histone deacetylase): 122 nM
SMILES: O=C(NO)c1cnc(N2C[C@H]3CN(C(=O)CCCOc4ccccc4)C[C@H]3C2)nc1
GI50 (HuT78): 800 nM

Drug uptake (Spleen [2]): 620 nmol/kg
bioavailability [3]: 15%
Drug uptake (Spleen [5]): 1260 nmol/kg
Drug uptake (Spleen [7]): 500 nmol/kg
GI50 (HCT-116 [1]): 120 nM
remaining at 0.5 h, 10 µM [8]: 45%
Drug uptake [9]: 80 nmol/kg
remaining at 0.5 h, 10 µM [10]: 72%
inhibition (INH) (Cytochrome P450 3A4): Not Active
GI50 (HeLa): 260 nM
Drug uptake [11]: 215 nmol/kg
inhibition (INH) (Cytochrome P450 2C19): Not Active
Cmax [12]: 218 ng/mL
Cmax [13]: 31 ng/mL
inhibition (INH) (Cytochrome P450 2C8): Not Active
inhibition (INH) (Cytochrome P450 2A6): Not Active
GI50 (U-937): 72 nM
Papp B→A [14]: 9.4 ×10⁻⁶ cm/s
Drug uptake [16]: 154 nmol/kg
concentration at 1 h [17]: 14 nM
inhibition (INH) (Cytochrome P450 1A2): Not Active
IC50 (Histone deacetylase): 13 nM
IC50 (Cytochrome P450 2D6): 10000 nM
Papp [18]: 0.5 ×10⁻⁶ cm/s
concentration at 4 h [20]: 25 nM
SMILES: O=C(NO)c1cnc(N2C[C@H]3CN(Cc4ccc5ccccc5c4)C[C@H]3C2)nc1
GI50 (HuT78): 79 nM
T/C (HCT-116 [4]): 80%
Activity (HCT-116 [6]): 28%
fold change (FC) (Mus musculus [15]): 2
IC50 [19]: 4100 nM
fold change (FC) (Mus musculus [21]): 2

GI50 (HCT-116 [1]): 740 nM
GI50 (HeLa): 1130 nM
GI50 (U-937): 480 nM
IC50 (Histone deacetylase): 64 nM
SMILES: O=C(NO)c1cnc(N2C[C@@H]3CN(S(=O)(=O)c4ccc5ccccc5c4)C[C@@H]3C2)nc1
GI50 (HuT78): 300 nM

Reference: ChEMBL document CHEMBL1268928, “Design and synthesis of novel pyrimidine hydroxamic acid inhibitors of histone deacetylases” (Bioorg Med Chem Lett, 2010)
